ChEMBL document CHEMBL5576109, “Hydantoin derivative dimers as broad-spectrum antimicrobial agents against ESKAPE pathogens with enhanced killing rate and stability” (RSC Med Chem, 2024)
In brackets after ≈: the same amount, converted by molar mass. Activity calls are given as the source filed them. The rule behind the calls is not given here.

Columns and labels:
[1] = test system: Staphylococcus aureus; assay: Antibacterial activity against Staphylococcus aureus ATCC 29213 assessed as inhibition of bacterial growth by measuring fold increase in MIC measured after 16 to 18 hrs in presence of MgCl2 by TECAN SPARK microplate reader analysis; format: functional; conditions: time 16-18 hrs
In short: (§1)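 Salt/serum stability. Exponential-phase bacteria incubated 16–18 h with compound in medium supplemented with 10 mM NaCl, 10 mM KCl, 10 mM MgCl2, 10% DMEM or 10% FBS. Stability judged from the change in MIC.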

[2] = test system: Escherichia coli; assay: Induction of ROS generation in Escherichia coli ATCC 25922 assessed as increase in fluorescence intensity incubated for 30 mins by DCFH-DA staining based analysis; format: functional, organism-based
In short: (§2)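 Overnight 37 °C cultures washed three times and resuspended in PBS, diluted to OD600 0.1, and mixed with DCFH-DA (5 µM). Treated with a range of compound concentrations for 30 min at 37 °C in the dark. Fluorescence read at Ex 488 / Em 530 nm.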

[3] = test system: Pseudomonas aeruginosa; assay: Antibacterial activity against Pseudomonas aeruginosa CMCC 10104 assessed as reduction bacterial growth after 16 hrs by TECAN SPARK microplate reader analysis; format: functional
In short: (§3)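 Single colony grown overnight in 4 mL TSB at 37 °C, diluted 100-fold and grown to mid-log phase. Compounds 2-fold serially diluted in TSB and mixed 1:1 with bacteria in TSB (1 × 10^6 CFU/mL). Incubated 16 h at 37 °C, then A600 read. MIC taken as the lowest concentration giving complete growth inhibition.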

[4] = test system: Staphylococcus aureus; assay: Induction of ROS generation in Staphylococcus aureus ATCC 29213 assessed as increase in fluorescence intensity incubated for 30 mins by DCFH-DA staining based analysis; format: functional, organism-based; in short: as §2
[5] = test system: Acinetobacter baumannii; assay: Antibacterial activity against Acinetobacter baumannii ATCC 19606 assessed as reduction bacterial growth after 16 hrs by TECAN SPARK microplate reader analysis; format: functional; in short: as §3
[6] = test system: Staphylococcus aureus; assay: Bactericidal activity against Staphylococcus aureus ATCC 29213 assessed as reduction in colony forming units at 4 times of MIC within 15 mins by time-kill kinetics assay; format: functional, organism-based
In short: (§4)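 Bacteria grown at 37 °C to mid-log phase and diluted to 1 × 10^6 CFU/mL. […] Mixtures diluted 10^2–10^4-fold and plated on TSB agar; colonies counted after 20 h at 37 °C.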

[7] = test system: Staphylococcus aureus; assay: Antibacterial activity against Staphylococcus aureus ATCC 29213 assessed as inhibition of bacterial growth by measuring fold increase in MIC compound preincubated at 80 degree C for 1 hr followed by bacterial culture addition and measured after 16 to 18 hrs by TECAN SPARK microplate reader analysis; format: functional; conditions: time 16-18 hrs
[8] = test system: Staphylococcus aureus; assay: Induction of inner membrane permeabilization in Staphylococcus aureus ATCC 29213 assessed as increase in fluorescence intensity incubated for 1 hr by propidium iodide staining based TECAN SPARK microplate reader analysis; format: functional, organism-based
In short: (§5)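 Overnight 37 °C cultures resuspended in PBS and diluted to OD600 0.1. Propidium iodide added (5 µM final) for 30 min. Treated with a range of compound concentrations for 1 h in the dark; fluorescence read at Ex 535 / Em 615 nm.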

[9] = test system: Escherichia coli; assay: Antibacterial activity against Escherichia coli ATCC 25922 assessed as reduction bacterial growth after 16 hrs by TECAN SPARK microplate reader analysis; format: functional; in short: as §3
[10] = Hemolytic activity in mouse red blood cells assessed as hemolysis incubated for 1 hr by TECAN SPARK microplate reader analysis; format: toxicity, cell-based, Erythrocyte; conditions: red blood cells (erythrocytes)
In short: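 Mouse RBCs washed three times in 1× PBS by centrifugation (3500 rpm, 10 min) and made up as a 5% v/v suspension. Incubated with 2-fold serially diluted compound in PBS for 1 h at 37 °C, then centrifuged. Supernatant diluted in PBS and A540 read. % hemolysis calculated relative to 1% Triton X-100 (100%) and PBS (0%).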

[11] = test system: Escherichia coli; assay: Induction of morphological changes in Escherichia coli ATCC 25922 assessed as cell shrinkage at 8 time of MIC for 6 hrs by scanning electron microscopy; format: functional, organism-based
In short: (§6)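 Mid-log cells exposed to compound for 6 h at 37 °C alongside untreated controls. Cells pelleted (3000 rpm, 15 min), washed four times in PBS, and fixed with 2.5% glutaraldehyde. Dehydrated through graded ethanol, critical-point dried and gold-coated, then imaged by SEM.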

[12] = test system: Escherichia coli; assay: Induction of outer membrane permeabilization in Escherichia coli ATCC 25922 assessed as increase in fluorescence intensity at 1 to 4 times of MIC incubated for 1 hr by NPN staining based TECAN SPARK microplate reader analysis; format: functional, organism-based
In short: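 Overnight E. coli resuspended in PBS and diluted to OD600 0.1. NPN added (10 µM final) for 30 min. Treated with a range of compound concentrations for 1 h in the dark; fluorescence read at Ex 350 / Em 420 nm.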

[13] = test system: Escherichia coli; assay: Antibacterial activity against Escherichia coli ATCC 25922 assessed as inhibition of bacterial growth by measuring fold increase in MIC measured after 16 to 18 hrs in presence of MgCl2 by TECAN SPARK microplate reader analysis; format: functional; conditions: time 16-18 hrs; in short: as §1
[14] = test system: Escherichia coli; assay: Induction of inner membrane permeabilization in Escherichia coli ATCC 25922 assessed as increase in fluorescence intensity incubated for 1 hr by propidium iodide staining based TECAN SPARK microplate reader analysis; format: functional, organism-based; in short: as §5
[15] = test system: Staphylococcus aureus; assay: Induction of morphological changes in Staphylococcus aureus ATCC 29213 assessed as cellular inclusion leakage at 8 time of MIC for 6 hrs by scanning electron microscopy; format: functional, organism-based; in short: as §6
[16] = test system: Escherichia coli; assay: Bactericidal activity against Escherichia coli ATCC 25922 assessed as reduction in colony forming units at 4 times of MIC measured after 60 mins by time-kill kinetics assay; format: functional, organism-based; in short: as §4
[17] = test system: Escherichia coli; assay: Antibacterial activity against Escherichia coli ATCC 25922 assessed as inhibition of bacterial growth by measuring fold increase in MIC compound preincubated at 80 degree C for 1 hr followed by bacterial culture addition and measured after 16 to 18 hrs by TECAN SPARK microplate reader analysis; format: functional; conditions: time 16-18 hrs
[18] = test system: Escherichia coli; assay: Bactericidal activity against Escherichia coli ATCC 25922 assessed as reduction in colony forming units incubated for 15 to 120 mins by time-kill kinetics assay; format: functional, organism-based; conditions: time 15-120 min; in short: as §4
[19] = test system: Escherichia coli; assay: Induction of cytoplasmic membrane depolarization in Escherichia coli ATCC 25922 assessed as increase in fluorescence intensity by DiSC3(5) staining based analysis; format: functional, organism-based
In short: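 Mid-log cells washed in 5 mM HEPES/5 mM glucose and resuspended at 10^6 CFU/mL in glucose/HEPES/100 mM KCl (1:1:1). DiSC3(5) added and fluorescence (Ex 622 / Em 670 nm) followed for 30 min at 37 °C until minimal. Compound then added and the fluorescence rise recorded.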

[20] = test system: Escherichia coli; assay: Bactericidal activity against Escherichia coli ATCC 25922 assessed as reduction in colony forming units at 1 to 4 times of MIC by time-kill kinetics assay; format: functional, organism-based; conditions: time 15-120 min, TDE = time-dependent effect; in short: as §4
[21] = test system: Escherichia coli; assay: Induction of morphological changes in Escherichia coli ATCC 25922 assessed as cellular inclusion leakage at 8 time of MIC for 6 hrs by scanning electron microscopy; format: functional, organism-based; in short: as §6
[22] = test system: Escherichia coli; assay: Antibacterial activity against Escherichia coli ATCC 25922 assessed as inhibition of bacterial growth by measuring fold increase in MIC measured after 16 to 18 hrs in presence of 10% FBS by TECAN SPARK microplate reader analysis; format: functional; conditions: time 16-18 hrs; in short: as §1

CCCCCCN1C(=O)[C@H](CCCCNC(=N)N)N(Cc2ccc(-c3ccc(CN4C(=O)N(CCCCCC)C(=O)[C@@H]4CCCCNC(=N)N)cc3)cc2)C1=O
fold change (FC) [1]: 1 | Activity [2]: Dose-Dependent Effect | MIC [3]: 15.6 µg/mL (≈ 20.2 µM) | Activity [4]: Dose-Dependent Effect | MIC [5]: 15.6 µg/mL (≈ 20.2 µM) | Activity [6]: Active | fold change (FC) [7]: 1 | Activity [8]: Dose-Dependent Effect | MIC [9]: 3.91 µg/mL (≈ 5.06 µM) | HC50 at 1 h [10]: 61 µg/mL | Activity [11]: Active | Activity [12]: Active | fold change (FC) [13]: 1 | Activity [14]: Dose-Dependent Effect | Activity [15]: Active | Activity [16]: Active | fold change (FC) [17]: 1 | Activity [18]: Dose-Dependent Effect | Activity [19]: Dose-Dependent Effect | Activity [20]: Tde | Activity [21]: Active | fold change (FC) [22]: 1
